Test results published in ChEMBL document CHEMBL4513216, “Probing the Open Global Health Chemical Diversity Library for Multistage-Active Starting Points for Next-Generation Antimalarials” (ACS Infect Dis, 2020).

Experiment: Toxicity liver stage against HepG2, at 10uM
Format: cell-based
Set-up: test concentration 10 uM, cell line HepG2-A16-CD81EGFP
Settings: human, HepG2-A16-CD81EGFP cells; read-out: INHIBITION
Method in brief: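 Uninfected HepG2-A16-CD81EGFP cells, 3 × 10^3 per well, 1536-well, plated on prespotted compound at 10 μM final, parasite-free screening media added to match infected plates; puromycin 10 μM positive, DMSO 0.5% negative; run in parallel with 48 h PbLuc assay at 37 °C, 5% CO2; viability by CellTiter-Glo luminescence, normalized to controls.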

| Structure (SMILES) | cytotoxicity at 10 µM [%] |
| --- | --- |
| CCN(CC)S(=O)(=O)c1ccc(CCC(=O)NCc2cc(C)on2)cc1 | -3.09 |
| CC1(C)[C@H](Cc2cc(CN3CCCCC3)on2)C[C@@H]1NS(C)(=O)=O | 1.12 |
| COC(=O)[C@@H]1CN(C(=O)Nc2ccccc2)CCN1C(C)=O | 4.23 |
| O=C(NCCCc1ccco1)c1cnc(N2CCOCC2)nc1 | 11 |
| O=C1CC(c2cccnc2)c2c(c(C(=O)O)cn2-c2cccc(F)c2)N1 (configuration not stated) | -0.585 |
| O=C(C1CC(=O)N(c2n[nH]c3cc(Br)ccc23)C1)N1CCCC1 (configuration not stated) | -11.2 |
| O=C(NCCC(O)c1cccs1)c1ccc(Br)o1 (configuration not stated) | -15.2 |
| COc1ccccc1C(=O)Nc1nc2c(s1)CN(S(=O)(=O)C1CC1)CC2 | -11.7 |
| O=C(NCCOc1ccccc1)NCC(O)c1cccs1 (configuration not stated) | -7.83 |
| Cn1nnc2c(N3CC(C(=O)NCCC4=CCCCC4)C3)ncnc21 | 8.41 |
| O=C(C1CCOCC1)N1CCC2(CCNCC2)C1 | 3.41 |
| Cn1nc(CN2CCCC2)c2c1CN(C(=O)c1ccc[nH]1)CC2 | 6.86 |
| CN(Cc1cccnc1)C1CC2(CCN(C(=O)c3cscn3)CC2)C1 | 1.02 |
| Cn1c(C(=O)NC2CCCC2)nc2c1CCN(Cc1ccccc1)C2 | 10.3 |
| O=c1cc(CN2CCCC2)nc2n1CCCN(Cc1ccoc1)C2 | -123 |
| CC(NC(=O)OC(C)(C)C)c1nnc(S(=O)(=O)Cc2ccc(Cl)cc2)o1 (configuration not stated) | -8.92 |
| CCOc1c(Cl)cc(Cl)cc1CNCCCn1ccnc1 | -1.32 |
| Cc1c(C(=O)O)nnn1Cc1cccc(C(F)(F)F)c1 | -2.93 |
| CC(C)Sc1nnc(CCNC(=O)OC(C)(C)C)o1 | 14.3 |
| CC(=O)NCCN1CCC(c2cccs2)CC1 | -22.6 |
| CCNC(=O)c1nnn(Cc2ccccc2)c1OC | 4.62 |
| COc1ccc(C(C)N(C)Cc2c(C(C)(C)C)[nH]c3ncccc23)cc1 (configuration not stated) | -0.0612 |
| CC(=O)NC1Cc2ccc(S(=O)(=O)NCCNc3ccccn3)cc2C1 (configuration not stated) | 0.126 |

| Structure (SMILES) | cytotoxicity at 10 µM [%] |
| --- | --- |
| CC(C)c1ccc(CN[C@@H]2COC[C@H]2c2ccc(F)cc2)cc1 | -7.52 |
| CN(C)c1ccc(CC2CCN(c3cnccn3)CC2)nn1 | 2.29 |
| CC(C)OC(=O)[C@@H]1CCN(C(=O)c2ccccn2)[C@@H]1c1ccc(F)cc1 | 4.81 |
| Cc1n[nH]c(C)c1CCC(=O)N[C@@H]1CCC[C@@H](Oc2ccccc2)[C@@H]1O | 3.01 |
| CN1CCN(C(=O)C2CCN(c3cccnn3)C2)CC1 (configuration not stated) | -32.4 |
| CC(C)N(Cc1ccccc1)C(=O)c1cc(C2CCCN2C)ccn1 (configuration not stated) | -18.7 |
| Cc1nnc2n1CCN(C(=O)c1ccc(Cn3cccc3)cc1)C2 | -2.4 |
| CCOc1ccccc1CCNC(=O)NCC(O)c1ccsc1 (configuration not stated) | -2.23 |
| COCCCNC(=O)Nc1c(C)cccc1C(C)C | 2.66 |
| CNS(=O)(=O)CC(=O)NCc1cc2c(s1)CCC(C)(C)C2 | 3.15 |
| CS(=O)(=O)C1(CNCc2cccc(-n3cccn3)c2)CCOCC1 | -141 |
| CC(C)CN(C(=O)Nc1cccnc1)C1CC1 | -11.3 |
| CCN(CCNC(=O)Nc1nnc(C)s1)C(=O)OC(C)(C)C | -9.41 |
| O=C1CCCN1CCN1CCCCC1Cn1cncn1 (configuration not stated) | -0.225 |
| O=C(O)c1csc(S(=O)(=O)N2CCN(Cc3ccc(Cl)cc3)CC2)c1 | 4 |
| Cc1cc(C(=O)NC(C)CC(=O)c2cccs2)n(C)n1 (configuration not stated) | -0.0944 |
| O=C(NCc1nncn1C1CC1)c1ccccc1Oc1cccnc1 | -4.97 |
| COc1ncccc1CNCc1c(C(C)C)nn(C)c1N(C)C | -5.91 |
| CN(C)C(CNC(=O)NCCS(C)(=O)=O)c1ccco1 (configuration not stated) | 4.41 |
| COc1ccc(C(C)NC(=O)Nc2nnc(C)s2)c(OC)c1 (configuration not stated) | 9.12 |
| COC(=O)N1CCC(NC(=O)Cn2cc(C)c3ccccc32)CC1 | -2.37 |
| CN(Cc1ccc(Cl)s1)C(=O)COc1cccc(C(N)=O)c1 | -2.83 |
| Cc1noc(CN(CCc2cccs2)Cc2cccc(C#N)c2)n1 | 2.27 |

| Structure (SMILES) | cytotoxicity at 10 µM [%] |
| --- | --- |
| COCCOCC(=O)Nc1cc(C)ccc1F | 3.91 |
| CC(C)c1ccc(C(=O)N2CCOCC2CC(=O)c2ccco2)cn1 (configuration not stated) | 6.93 |
| CC(C)NC(=O)c1nnn(-c2cccc(F)c2)c1C1CC1 | -0.0198 |
| Cc1cc(C)c(C(=O)N2CCOC(c3cccs3)C2)c(=O)[nH]1 (configuration not stated) | -1.29 |
| Cn1c(SCC(O)COCc2ccc(Cl)cc2)nnc1C1CC1 (configuration not stated) | 14 |
| Cc1ccc(N2CCCC(NC(=O)CCc3ccccn3)C2=O)cc1 (configuration not stated) | -2.16 |
| O=C(NCCc1cccs1)N1CCCC1CCCO (configuration not stated) | 5.82 |
| CS(=O)(=O)CCCSc1n[nH]c(-c2ccc3c(c2)CCC3)n1 | -0.0422 |
| CC(NC(=O)N1CCNC(=O)CC1)c1ccc(OC(F)F)cc1 (configuration not stated) | 11.6 |
| O=C(c1cnns1)N1CCN(Cc2ccc(F)cc2Cl)CC1 | -127 |
| O=c1[nH]nc2n1CCN(S(=O)(=O)c1ccccc1Cl)C2 | 3.61 |
| O=C(CC(F)(F)F)NCC(O)c1ccc2ccccc2c1 (configuration not stated) | -4.06 |
| O=C(NCCNc1cnccn1)NCC1CCS(=O)(=O)C1 (configuration not stated) | -1.68 |
| Cc1ccc(F)c(C(=O)Nc2c(C(N)=O)n[nH]c2C)c1 | -0.587 |
| COc1ccc(C(=O)CCc2nc(C3CC3)no2)cc1F | -2.89 |
| CC(=O)N1CCCN(C(C)c2ccc(Br)cc2)CC1 (configuration not stated) | 7.89 |
| CN1CC(C(=O)NCc2ccc(Br)cc2F)CC1=O (configuration not stated) | 9.01 |
| Cc1ccn(-c2ccc(NCc3ccccc3F)nn2)n1 | 3.66 |
| CCC1CCCCN1C(=O)c1ccc2[nH]nnc2c1 (configuration not stated) | -10.7 |
| CCOC(C)c1nc(CN2CCC(CNC(C)=O)CC2)cs1 (configuration not stated) | -15 |
| CN(C)S(=O)(=O)N1CCCC1CC(=O)c1cccs1 (configuration not stated) | -9.44 |
| Cc1cnc(CNc2c(F)cccc2-n2cccn2)o1 | 15.6 |
| CC(C)OCCOCc1cccc(NC(=O)NCc2ccncc2)c1 | -12 |

| Structure (SMILES) | cytotoxicity at 10 µM [%] |
| --- | --- |
| COc1c(C2CCCN2C(=O)c2ccc(Cl)o2)c(C)nn1C (configuration not stated) | -10.4 |
| c1cnc(N2CCOCC3(CCN(c4cnccn4)CC3)C2)nc1 | -103 |
| COCC(=O)N1CCN(CC2CC2)c2ncccc2C1 | -100 |
| COc1ccccc1OC1CCN(c2nc(N)nc3[nH]cnc23)CC1 | 2.94 |
| Cc1cc(N(C)Cc2ncc[nH]2)nc(-c2cccnc2)n1 | 4.37 |
| Cc1cc(-c2ccc(C(C)N3CCCCC3)cc2)cnc1N (configuration not stated) | -3.44 |
| Cc1cc(C)n(CC2(CNC(=O)C(c3ccc(F)cc3)N(C)C)CC2)n1 (configuration not stated) | 0.438 |
| O=c1n(CC2CCCCO2)nc(CC2CCNCC2)n1-c1ccccc1 (configuration not stated) | -6.66 |
| COc1cccc(F)c1-c1nc2c([nH]1)c(C1CC1)nn2C | 0.271 |
| COc1ccc(-n2nc(C(C)C)nc2Cn2cncn2)cc1 | 4.22 |
| CCOc1cccc(C(=O)N2CCCn3nc(CCC(=O)O)cc3C2)c1 | -3.43 |
| CN1CCN(C(=O)c2ccc3c(c2)nc(N2CCOCC2)n3C)CC1=O | 1.22 |
| CC(=O)N[C@@H]1CN(Cc2nccn2C)C[C@H]1c1ccc(C)cc1 | 14.1 |
| Cc1ccc(-c2nc(CN3CCOCS3(=O)=O)c(C)o2)cc1 | -0.724 |
| CC(C)c1noc(-c2ccc(NCc3noc(C(C)C)n3)nc2)n1 | -6.49 |
| CCc1ccc(CNC(=O)CCc2nnc(-c3ccc(C)s3)o2)nc1 | -3.65 |
| COc1cccc(CN(C)Cc2nc3cc(C)ccc3[nH]2)c1O | 2.74 |
| O=C(C1CCC1)N1CCN(Cc2ccsc2)[C@H]2CS(=O)(=O)C[C@H]21 | -12 |
| CCC1CN(C(=O)c2ccc(Cl)cc2O)CCN1C(C)C (configuration not stated) | -15.5 |
| Cc1ncsc1-c1nnc(C2CCN(CC3CCCCC3)CC2)o1 | 1.59 |
| Cc1c[nH]nc1C1CCCCN1C(=O)Cn1cc(Cl)cn1 (configuration not stated) | 4.11 |
| NC(=O)COc1ccc(C(=O)N2CCCC(n3ccnc3)C2)cc1 (configuration not stated) | -13 |
| COc1cccc2cc(CNCc3ccnc(N4CCCCC4)c3)oc12 | -0.381 |

| Structure (SMILES) | cytotoxicity at 10 µM [%] |
| --- | --- |
| COc1cccc(OCC(=O)NS(=O)(=O)c2cccnc2)c1 | -12.1 |
| NC(=O)c1cnn2c1NCC(CNCCOc1ccccc1)C2 (configuration not stated) | -11.4 |
| CCc1noc(CN2CCC(c3ccnn3CCO)CC2)n1 | -11 |
| CCc1nc(CN2CCCN(C(=O)CC(F)(F)F)CC2)cs1 | -18.9 |
| CC(C(=O)N1CCOCC1)n1cncn1 (configuration not stated) | -1.45 |
| Cc1nccc(C(=O)NC(COCC(C)C)c2ccco2)n1 (configuration not stated) | -10.7 |
| Cc1csc(C2CCCCN2C(=O)c2cc(Cl)c[nH]2)n1 (configuration not stated) | -6.73 |
| CCc1nnc(CNC2CCc3nc(C(C)C)nn3C2)o1 (configuration not stated) | -20.6 |
| Cc1cnn(CCC(=O)N2CCCC(c3ccn[nH]3)C2)c1 (configuration not stated) | -8.25 |
| Cc1ccc(CCC(=O)N2CCCC(n3cncn3)C2)c(C)c1 (configuration not stated) | 1.8 |
| Cc1noc(C(C)C)c1C(=O)NCCCOC(C)C | -9.83 |
| CCN1CCn2c(C)cnc2C12CCN(C(=O)N(C)C)CC2 | 4.91 |
| CN(C)CCO[C@H]1CN(C(=O)c2cccs2)[C@@H]2COC[C@H]12 | -3.83 |
| COc1ccc(CN2C[C@H]3CN(c4cncnc4)C(=O)[C@H]3C2)cc1 | 4.74 |
| c1ccc(CN2CCCn3nnc(CNc4ncccn4)c3C2)nc1 | -3.29 |
| CCN1CCn2cc(CNC(=O)c3cnn(C)c3)nc2C1 | 8.88 |
| Cc1cccc(CN2C(=O)CC[C@H]3[C@@H]2CCN3CC(=O)N(C)C)n1 | -71.7 |
| Cc1nc(Cn2c3c(ccc2=O)CCN(CC2CCC2)CC3)cs1 | 5.1 |
| CNC(=O)N1CC[C@H]2N(C)CC[C@@]2(C(=O)N2CCOCC2)CC1 | -2.72 |
| CCn1cc2c(n1)CN(S(=O)(=O)c1cn(C)cn1)CC2COC (configuration not stated) | 5.41 |
